Data: paper PMC5269458 (Metallomics : integrated biometal science, 2017)
≈ marks a conversion by molar mass, not a printed value. Where two headings read alike, the source gives them in different places. Marks after values point to notes of the source that are not given here. One block for each molecule: values may come before it.

Key:
[1] = tested on: wild-type C. neoformans H99; assay: Growth inhibition; format: cell-based, Cryptococcus neoformans; conditions: for Minimum inhibitory concentration (MIC) / MIC: 30 °C; for effect of supplemental Cu on the growth inhibition by the compound: 1 mM Cu, high compound concentration (100 μM; CQ 50 μM); for MIC: Cryptococcus neoformans, read-out: Minimum inhibitory concentration (MIC), supplemental [Cu] 1 mM (CuSO4); for effect of added Ag(I) on MIC: 10 μM supplemental Ag(I); for effect of added Cu(II) on MIC: 10 μM supplemental Cu(II); for effect of added Fe(III) on MIC: 10 μM supplemental Fe(III); for effect of added Zn(II) on MIC: 10 μM supplemental Zn(II); for growth compared to no treatment at 48 h: 100 μM compound, no supplemental Cu
[2] = tested on: ctr1Δctr4Δ mutant strain of C. neoformans; assay: Growth recovery of Cu-import deficient mutant in YPEG medium; format: cell-based, Cryptococcus neoformans; conditions: YPEG medium without supplemental Cu, micromolar compound, 48 h
[3] = tested on: ctr1Δctr4Δ mutant strain of C. neoformans; conditions: YPEG medium; cited from earlier work
Conditional Cu [4] = format: binding
[5] = Calcein competition assay for Cu; format: binding; conditions: 100 μM compound; HEPES pH 7.4 and SC medium pH 4.5
[6] = pH 7.4; ref Smith, R. M.; Martell, A. E.; Motekaitis, R. J, 2007; cited from earlier work
WT C. neoformans [7] = conditions: with 10 μM Cu; cited from earlier work
[8] = tested on: C. neoformans wild type, H99 cells; format: cell-based, Cryptococcus neoformans; conditions: SC medium; for cellular metal content compared to the other conditions: 10 μM ligand
Conditional Cu [9] = format: binding; conditions: for competition for Cu(I) with BCA or ferrozine: pH 7.4, anaerobic
WT C. neoformans [10] = assay: Fungicidal assay; format: cell-based, Cryptococcus neoformans; conditions: 24 h in liquid culture, PyS 3 μM
Stoichiometry with Cu [11] = format: binding; conditions: 5% DMSO in universal buffer, pH 7.4
Procedure, shortened: (§1)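 Ligand–Cu mixtures were made in 5% DMSO in Britton–Robinson universal buffer, pH 7.4. Total metal plus ligand concentration was held constant while the Cu mole fraction was varied from 0.1 to 1.0, and samples were read by UV-vis. Ligand stocks were 100 mM in DMSO. For Cu(I), the buffer (0.04 M […], H3PO4, CH3CO2H) was deoxygenated, samples were prepared and measured anaerobically in a glove box, and stock concentration was set by BCA titration at 562 nm.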

Stoichiometry with Cu [12] = format: binding; conditions: 5% DMSO in universal buffer, pH 7.4, anaerobic
Procedure, shortened: as §1

[13] = cited from earlier work
[14] = no supplemental Cu ([Cu] 0 mM), SC medium, 48 h
[15] = supplemental [Cu] 1 mM (CuSO4), SC medium, 48 h
[16] = 10 μM ligand co-incubated with 10 μM CuSO4, 1 h
[17] = conditional, universal buffer pH 7.4, competition with PAR
[18] = negative log of free [Cu] at pH 7.4, total ligand 10 μM, total Cu 1 μM
[19] = with 10 μM CuSO4, ThM above 6 μM
[20] = supplemental [Cu] 0.01 mM (CuSO4), SC medium, 48 h
[21] = conditional, universal buffer pH 7.4, competition with BCA

Minimum inhibitory concentration (MIC) [1, 14]: higher than 100 μM
SMILES: Cc1cc(-c2ccc(S(=O)(=O)O)cc2)c2ccc3c(-c4ccc(S(=O)(=O)O)cc4)cc(C)nc3c2n1 [BCS, bathocuproine disulfonic acid]

SMILES: Oc1c(I)cc(Cl)c2cccnc12 [CQ, clioquinol]
effect of supplemental Cu on the growth inhibition by the compound [1]: completely abrogated
MIC ([1]; 48 h, SC medium, 48 h): > 50 µM
restoration of growth of ctr1Δctr4Δ mutant [2]: unable to restore growth

SMILES: Oc1cccc2cccnc12 [Compound 8HQ, 8-hydroxyquinoline]
effect of added Ag(I) on MIC ([1]; 48 h): no effect
effect of added Cu(II) on MIC ([1]; 48 h): significant decrease
effect of added Fe(III) on MIC ([1]; 48 h): did not significantly affect
effect of added Zn(II) on MIC ([1]; 48 h): did not significantly affect
MIC ([1]; 48 h, SC medium, 48 h): 6 µM (≈ 0.871 µg/mL)
Minimum inhibitory concentration (MIC) [1, 14]: >100 µM
restoration of growth of ctr1Δctr4Δ mutant [3]: recover growth
pCu(II) (Conditional Cu [4]; pH 7.4): 18.7
competition with calcein for Cu(II) [5]: largest pH dependence
Cu(II) log KML2 [6]: 22.9 ± 0.1 ^a
fungicidal activity (viable fungi) (WT C. neoformans [7]): absence of detectable viable fungi

SMILES: CCN(CC)C(=S)SSC(=S)N(CC)CC [DSF, disulfiram]
MIC ([1]; 48 h, SC medium, 48 h): 6 µM (≈ 1.78 µg/mL)
restoration of growth of ctr1Δctr4Δ mutant [2]: restored to near wild type levels

SMILES: Cc1c(O)c(=O)ccn1C [Dfp, deferiprone]
Minimum inhibitory concentration (MIC) [1, 15]: >100 µM
cell-associated Cu, Fe and Zn content [8, 16]: did not dramatically alter cellular metal content
cellular metal content compared to the other conditions ([8]; 1 h): decreased cellular metal content
competition for Cu(I) with BCA or ferrozine (Conditional Cu [9]): did not compete
restoration of growth of ctr1Δctr4Δ mutant [2]: unable to restore growth
Cu(II) log KML2 (Conditional Cu [4]; [17]): 15.3 ± 0.3
pCu(II) (Conditional Cu [4]; [18]): 11.1

SMILES: O=C(O)CN(CCN(CC(=O)O)CC(=O)O)CC(=O)O [EDTA, ethylenediamine tetraacetic acid]
growth compared to no treatment at 48 h ([1]; SC medium): decrease in growth
effect of supplemental Cu on the growth inhibition by the compound [1]: reversed

SMILES: Cc1occc(=O)c1O [Mal, maltol]
cell-associated Cu, Fe and Zn content [8, 16]: did not dramatically alter cellular metal content
competition for Cu(I) with BCA or ferrozine (Conditional Cu [9]): did not compete
restoration of growth of ctr1Δctr4Δ mutant [2]: unable to restore growth
Cu(II) log KML2 (Conditional Cu [4]; [17]): 12.2 ± 0.3
pCu(II) (Conditional Cu [4]; [18]): 8.0

SMILES: [O-][n+]1ccccc1S [PyS, pyrithione]
effect of added Ag(I) on MIC ([1]; 48 h): significantly lowered
effect of added Cu(II) on MIC ([1]; 48 h): significant decrease
effect of added Fe(III) on MIC ([1]; 48 h): did not significantly affect
effect of added Zn(II) on MIC ([1]; 48 h): did not significantly affect
MIC ([1]; 48 h, SC medium, 48 h): 6 µM (≈ 0.763 µg/mL)
fungicidal or fungistatic activity (CFU) (WT C. neoformans [10]; [19]): fungicidal
fungicidal or fungistatic activity (CFU) (WT C. neoformans [10]; without Cu, ThM 100 μM): fungicidal
cell-associated Cu, Fe and Zn content ([8]; 10 μM ligand alone, 1 h): Metal accumulation did not occur
cell-associated Cu, Fe and Zn content [8, 16]: hyper accumulation of Cu, Zn, and Fe
Cu(I) log KML2 (Conditional Cu [9]; pH 7.4): 17.1 ± 0.2
pCu(I) (Conditional Cu [9]; pH 7.4): 12.9
restoration of growth of ctr1Δctr4Δ mutant [2]: restored to near wild type levels
Cu(II) log KML2 (Conditional Cu [4]; pH 7.4): ≥20 ^b
pCu(II) (Conditional Cu [4]; pH 7.4): ≥15
stoichiometry with Cu(II) (Stoichiometry with Cu [11]): 2L:1Cu(II)
stoichiometry with Cu(I) (Stoichiometry with Cu [12]): Bis complexes
competition with calcein for Cu(II) [5]: able to compete effectively for Cu(II) at both pH values

SMILES: O=C(N/N=C/c1ccccc1O)c1ccncc1 [SIH, salicylaldehyde isonicotinoyl hydrazine]
Minimum inhibitory concentration (MIC) [1, 14]: higher than 100 μM
growth with compound in combination with Cu ([1]; with 1 mM Cu, SC medium, 48 h): inhibited growth slightly

SMILES: [SH-].[SH-].[S]=[Mo]=[S] [TTM, tetrathiomolybdate]
growth compared to no treatment at 48 h ([1]; SC medium): decrease in growth
effect of supplemental Cu on the growth inhibition by the compound [1]: reversed
Minimum inhibitory concentration (MIC) [1, 14]: higher than 100 μM

SMILES: Cc1c(O)c(=S)ccn1C [ThDfp]
growth compared to no treatment at 48 h ([1]; SC medium): decrease in growth
effect of supplemental Cu on the growth inhibition by the compound [1]: reversed
Minimum inhibitory concentration (MIC) [1, 14]: >100 µM
Minimum inhibitory concentration (MIC) [1, 20]: >100 µM
Minimum inhibitory concentration (MIC) [1, 15]: >100 µM
cell-associated Cu, Fe and Zn content [8, 16]: did not dramatically alter cellular metal content
cellular metal content compared to the other conditions ([8]; 1 h): decreased cellular metal content
Cu(I) log KML2 (Conditional Cu [9]; [21]): 16.4 ± 0.2
pCu(I) (Conditional Cu [9]; [18]): 12.2
restoration of growth of ctr1Δctr4Δ mutant [2]: unable to restore growth
Cu(II) log KML2 (Conditional Cu [4]; [17]): ≥20 ^b
pCu(II) (Conditional Cu [4]; [18]): ≥15
stoichiometry with Cu(II) (Stoichiometry with Cu [11]): 2L:1Cu(II)
stoichiometry with Cu(I) (Stoichiometry with Cu [12]): Bis complexes
competition with calcein for Cu(II) [5]: able to compete effectively for Cu(II) at both pH values

SMILES: Cc1occc(=S)c1O [ThM, thiomaltol]
effect of added Ag(I) on MIC ([1]; 48 h): no effect
effect of added Cu(II) on MIC ([1]; 48 h): significant decrease
effect of added Fe(III) on MIC ([1]; 48 h): did not significantly affect
effect of added Zn(II) on MIC ([1]; 48 h): did not significantly affect
Minimum inhibitory concentration (MIC) [1, 14]: >100 µM
MIC in the presence of added Cu ([1]; range over low (10 μM) and high (1 mM) supplemental Cu, SC medium, 48 h): 6 to 25 µM
Minimum inhibitory concentration (MIC) [1, 20]: 6 µM (≈ 0.853 µg/mL)
Minimum inhibitory concentration (MIC) [1, 15]: 25 µM (≈ 3.55 µg/mL)
fungicidal or fungistatic activity (CFU) (WT C. neoformans [10]; [19]): fungicidal
fungicidal or fungistatic activity (CFU) (WT C. neoformans [10]; without Cu, ThM 100 μM): fungistatic
cell-associated Cu, Fe and Zn content ([8]; 10 μM ligand alone, 1 h): Metal accumulation did not occur
cell-associated Cu, Fe and Zn content [8, 16]: hyper accumulation of Cu, Zn, and Fe
Cu(I) log KML2 (Conditional Cu [9]; [21]): 16.4 ± 0.1
pCu(I) (Conditional Cu [9]; [18]): 12.2
restoration of growth of ctr1Δctr4Δ mutant [2]: restored to near wild type levels
Cu(II) log KML2 (Conditional Cu [4]; [17]): ≥20 ^b
pCu(II) (Conditional Cu [4]; [18]): ≥15
stoichiometry with Cu(I) (Stoichiometry with Cu [12]): Bis complexes
competition with calcein for Cu(II) [5]: able to compete effectively for Cu(II) at both pH values

SMILES: O=C(O)c1cc(-c2cc(C(=O)O)c3ccccc3n2)nc2ccccc12.O=C(O)c1cc(-c2cc(C(=O)O)c3ccccc3n2)nc2ccccc12.[Cu+] [[Cu^I(BCA)2]^3−]
Log K ([13]; constant in fitting model, universal buffer pH 7.4 with 5% DMSO): 17.7[45]

SMILES: O=C(O)c1ccc(-n2nc(-c3ccccc3O)nc2-c2ccccc2O)cc1 [deferasirox]
growth compared to no treatment at 48 h ([1]; SC medium): decrease in growth
effect of supplemental Cu on the growth inhibition by the compound [1]: reversed

SMILES: O=S(=O)([O-])c1ccc(-c2nnc(-c3ccccn3)nc2-c2ccc(S(=O)(=O)[O-])cc2)cc1.[Na+].[Na+] [ferrozine]
log KFz2Cu ([13]; Cu(I) complex): 15.1
